{"source": "ChEMBL document CHEMBL1134897", "about": "“C-3 Amido-indole cannabinoid receptor modulators” (Bioorg Med Chem Lett, 2002)"}
{"molecular_target": "T1, Cannabinoid receptor 2 (Homo sapiens, UniProt P34972)", "T1 sequence (P34972 whole entry)": "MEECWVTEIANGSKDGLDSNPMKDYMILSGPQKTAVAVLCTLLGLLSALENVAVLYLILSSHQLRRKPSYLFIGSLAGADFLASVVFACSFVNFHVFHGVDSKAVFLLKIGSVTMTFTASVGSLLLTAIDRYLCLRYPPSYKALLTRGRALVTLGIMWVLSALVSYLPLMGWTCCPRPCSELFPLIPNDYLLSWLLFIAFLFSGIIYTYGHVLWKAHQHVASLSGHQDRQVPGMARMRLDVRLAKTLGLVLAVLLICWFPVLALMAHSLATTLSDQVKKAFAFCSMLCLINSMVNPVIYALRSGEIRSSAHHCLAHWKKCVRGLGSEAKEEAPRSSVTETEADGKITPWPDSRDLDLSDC", "experiment": "Binding affinity against human CB2 receptor expressed in CHO cells by using WIN-55212-2 Mesylate [573H] as Radioactive tracer", "type": "cell-based", "procedure,_shortened": "(§1)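 Membranes (50 µg) from CHO-K1 cells expressing human CB2 or CB1. Tracer is [5,7-3H]WIN 55,212-2 mesylate for CB2 and CP55,940 for CB1, routinely at 10 nM. Incubated with test compound in HEPES pH 7.4 buffer (EDTA, MgCl₂, 0.3% BSA) for 2 h at room temperature with shaking. Bound label is collected by filtration and counted by scintillation. Single-point values are % inhibition at […] test compound.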", "units": {"Ki": "nM"}}
{"smiles": "COc1cccc2c(C(=O)NC3C(C)(C)[C@@H]4CC[C@@]3(C)C4)c(C)n(CCN(C)C)c12", "note": "(some centres undefined)", "Ki": 505}
{"smiles": "CCC(=O)[C@H](Cc1ccccc1)NC(=O)c1c(C)n(CCN2CCOCC2)c2c(OC)cccc12", "Ki": 24}
{"smiles": "COC(=O)[C@H](Cc1cccs1)NC(=O)c1c(C)n(CCN2CCOCC2)c2c(OC)cccc12", "Ki": 12}
{"smiles": "COc1cc(Cl)cc2c(C(=O)N[C@@H]3C4(C)CCC(C4)C3(C)C)c(C)n(CCN3CCOCC3)c12", "note": "(some centres undefined)", "Ki": 251}
{"smiles": "COc1cccc2c(C(=O)N[C@@H](C)Cc3ccccc3)cn(CCN3CCOCC3)c12", "Ki": 71}
{"smiles": "COC(=O)[C@H](Cc1cscn1)NC(=O)c1c(C)n(CCN2CCOCC2)c2c(OC)cccc12", "Ki": 20}
{"smiles": "COc1cccc2c(C(=O)N[C@H]3C4(C)CCC(C4)C3(C)C)c(C)n(CCN3CCOCC3)c12", "note": "(some centres undefined)", "Ki": 30}
{"smiles": "COc1cccc2c(C(=O)N[C@@H]3C4(C)CCC(C4)C3(C)C)cn(CCN3CCOCC3)c12", "note": "(some centres undefined)", "Ki": 13}
{"smiles": "COc1cccc2c(C(=O)NC3C(C)(C)[C@@H]4CC[C@@]3(C)C4)c(C)n(CCCN3CCOCC3)c12", "note": "(some centres undefined)", "Ki": 25}
{"smiles": "COc1cccc2c(C(=O)N[C@H](C)Cc3ccccc3)c(C)n(CCN3CCOCC3)c12", "Ki": 263}
{"smiles": "COc1cccc2c(C(=O)N[C@@H](Cc3ccccc3)c3ccon3)c(C)n(CCN3CCOCC3)c12", "Ki": 235}
{"smiles": "COC(=O)[C@H](Cc1ccccc1)NC(=O)c1c(C)n(CCN2CCOCC2)c2ccccc12", "Ki": 250}
{"smiles": "COc1cc(F)cc2c(C(=O)N[C@H]3C4(C)CCC(C4)C3(C)C)c(C)n(CCN3CCOCC3)c12", "note": "(some centres undefined)", "Ki": 18}
{"smiles": "COC(=O)[C@H](Cc1cccc(Cl)c1)NC(=O)c1c(C)n(CCN2CCOCC2)c2c(OC)cccc12", "Ki": 31}
{"smiles": "CNC(=O)[C@H](Cc1ccccc1)NC(=O)c1c(C)n(CCN2CCOCC2)c2c(OC)cccc12", "Ki": 294}
{"smiles": "CCCCCn1c(C)c(C(=O)NC2C(C)(C)[C@@H]3CC[C@@]2(C)C3)c2cccc(OC)c21", "note": "(some centres undefined)", "Ki": 5}
{"smiles": "COc1cccc2c(C(=O)NC3CC(C)(C)CCC3(C)C)c(C)n(CCN3CCOCC3)c12", "note": "(centres undefined)", "Ki": 38}
{"smiles": "COc1cccc2c(C(=O)NC3CCCC3(C)C)c(C)n(CCN3CCOCC3)c12", "note": "(centres undefined)", "Ki": 205}
{"smiles": "COc1cccc2c(C(=O)N[C@@H](Cc3ccccc3)C(C)=O)c(C)n(CCN3CCOCC3)c12", "Ki": 8}
{"smiles": "COc1cccc2c(C(=O)NC3C4(C)CCC(C4)C3(C)C)cn(CCN3CCOCC3)c12", "note": "(centres undefined)", "Ki": 12}
{"smiles": "COc1cccc2c(C(=O)N[C@@H]3C4(C)CCC(C4)C3(C)C)c(C)n(CCN3CCOCC3)c12", "note": "(some centres undefined)", "Ki": 41}
{"smiles": "CCc1c(C(=O)N[C@H]2C3(C)CCC(C3)C2(C)C)c2cccc(OC)c2n1CCN1CCOCC1", "note": "(some centres undefined)", "Ki": 103}
{"smiles": "COCCn1c(C)c(C(=O)NC2C(C)(C)[C@@H]3CC[C@@]2(C)C3)c2cccc(OC)c21", "note": "(some centres undefined)", "Ki": 60}
{"smiles": "COc1cccc2c(C(=O)N[C@@H]3C(C)(C)[C@@H]4CC[C@@]3(C)C4)c(C)n(CCN3CCCCC3)c12", "Ki": 89}
{"smiles": "COc1cccc2c(C(=O)NC3CC(C)(C)CCC3(C)C)cn(CCN3CCOCC3)c12", "note": "(centres undefined)", "Ki": 22}
{"smiles": "COc1cccc2c(C(=O)N[C@@H](Cc3ccccc3)c3ccno3)c(C)n(CCN3CCOCC3)c12", "Ki": 169}
{"smiles": "CO/N=C(\\C)[C@H](Cc1ccccc1)NC(=O)c1c(C)n(CCN2CCOCC2)c2c(OC)cccc12", "Ki": 184}
{"molecular_target": "T2, Cannabinoid receptor 1 (Homo sapiens, UniProt P21554)", "T2 sequence (P21554 whole entry)": "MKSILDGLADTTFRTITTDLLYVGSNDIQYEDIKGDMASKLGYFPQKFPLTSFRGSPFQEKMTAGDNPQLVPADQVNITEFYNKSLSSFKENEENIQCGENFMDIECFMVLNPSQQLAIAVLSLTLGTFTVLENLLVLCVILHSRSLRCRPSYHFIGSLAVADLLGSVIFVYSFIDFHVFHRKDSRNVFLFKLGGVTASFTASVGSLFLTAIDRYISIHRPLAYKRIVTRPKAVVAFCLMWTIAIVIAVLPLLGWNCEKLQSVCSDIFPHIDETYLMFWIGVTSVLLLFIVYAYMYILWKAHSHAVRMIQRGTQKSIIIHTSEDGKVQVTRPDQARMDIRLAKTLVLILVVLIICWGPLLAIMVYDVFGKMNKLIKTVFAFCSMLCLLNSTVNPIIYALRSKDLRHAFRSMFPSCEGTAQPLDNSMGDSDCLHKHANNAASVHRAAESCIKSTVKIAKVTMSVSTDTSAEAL", "experiment": "Binding affinity against human Cannabinoid receptor 1 expressed in CHO cells by using CP-55940 as Radioactive tracer", "type": "cell-based", "units": {"Ki": "nM"}}
{"smiles": "COC(=O)[C@H](Cc1ccccc1)NC(=O)c1c(C)n(CCN2CCOCC2)c2c(OC)cccc12", "Ki": 4000}
{"smiles": "CCCCCOc1cc(/C=C/C(=O)N[C@@H](Cc2ccc(O)cc2)C(=O)OC)ccc1OC", "Ki": 5700}
{"molecular_target": "T1, Cannabinoid receptor 2", "experiment": "Displacement of WIN-55212-2-Mesylate [573H] from human CB2 receptor expressed in CHO cells at 100 nM", "type": "cell-based", "procedure,_shortened": "as §1", "units": {"inhibition": "%"}}
{"smiles": "COc1ccc(C#N)c2c(C(=O)N[C@@H]3C4(C)CCC(C4)C3(C)C)c(C)n(CCN3CCOCC3)c12", "note": "(some centres undefined)", "inhibition": 33}
{"smiles": "COC[C@H](Cc1ccccc1)NC(=O)c1c(C)n(CCN2CCOCC2)c2c(OC)cccc12", "inhibition": 6}
{"smiles": "COc1ccc2c(C(=O)N[C@@H]3C4(C)CCC(C4)C3(C)C)c(C)n(CCN3CCOCC3)c2c1OC", "note": "(some centres undefined)", "inhibition": 0}
{"smiles": "COc1cccc2c(C(=O)N[C@H](C#N)Cc3ccccc3)c(C)n(CCN3CCOCC3)c12", "inhibition": 18}
{"smiles": "CC[C@H](Cc1ccccc1)NC(=O)c1c(C)n(CCN2CCOCC2)c2c(OC)cccc12", "inhibition": 18}
{"smiles": "COc1cccc2c(C(=O)NC3C4(C)CCC(C4)C3(C)C)c(C)n(CCN3CCCC3)c12", "note": "(centres undefined)", "inhibition": 25}
{"smiles": "CCCc1c(C(=O)N[C@@H]2C3(C)CCC(C3)C2(C)C)c2cccc(OC)c2n1CCN1CCOCC1", "note": "(some centres undefined)", "inhibition": 6}
{"smiles": "COc1cccc2c(C(=O)N[C@@H](Cc3ccccc3)c3cc[nH]n3)c(C)n(CCN3CCOCC3)c12", "inhibition": 7}
{"smiles": "COc1cc(OC)c2c(c1)c(C(=O)N[C@@H]1C3(C)CCC(C3)C1(C)C)c(C)n2CCN1CCOCC1", "note": "(some centres undefined)", "inhibition": 0}
{"smiles": "COc1ccc(Br)c2c(C(=O)N[C@@H]3C4(C)CCC(C4)C3(C)C)c(C)n(CCN3CCOCC3)c12", "note": "(some centres undefined)", "inhibition": 42}
{"smiles": "COc1cccc2c(C(=O)N[C@@H](Cc3ccccc3)C(=O)N(C)C)c(C)n(CCN3CCOCC3)c12", "inhibition": 29}
{"smiles": "COc1ccc(Cl)c2c(C(=O)N[C@@H]3C4(C)CCC(C4)C3(C)C)c(C)n(CCN3CCOCC3)c12", "note": "(some centres undefined)", "inhibition": 11}
{"smiles": "COc1c(Cl)ccc2c(C(=O)N[C@@H]3C4(C)CCC(C4)C3(C)C)c(C)n(CCN3CCOCC3)c12", "note": "(some centres undefined)", "inhibition": 15}
{"molecular_target": "T1, Cannabinoid receptor 2", "experiment": "Binding affinity against human Cannabinoid receptor 2 expressed in CHO cells by using WIN-55212-2 Mesylate [573H] as Radioactive tracer", "type": "cell-based", "procedure,_shortened": "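Membranes (50 µg) from CHO-K1 cells expressing human CB2 or CB1. Incubated with test compound in HEPES pH 7.4 buffer (EDTA, MgCl₂, 0.3% BSA) for 2 h at room temperature with shaking. Bound label is collected by filtration and counted by scintillation.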", "units": {"Ki": "nM"}}
{"smiles": "COC(=O)[C@H](Cc1ccccc1)NC(=O)c1c(C)n(CCN2CCOCC2)c2c(OC)cccc12", "Ki": 8}
{"smiles": "CCCCCOc1cc(/C=C/C(=O)N[C@@H](Cc2ccccc2)C(=O)OC)ccc1OC", "Ki": 86}
{"smiles": "CCCCCOc1cc(/C=C/C(=O)N[C@@H](Cc2ccc(O)cc2)C(=O)OC)ccc1OC", "Ki": 120}
{"molecular_target": "T2, Cannabinoid receptor 1", "experiment": "Binding affinity against human Cannabinoid receptor 1 expressed in CHO cells by using CP-55940 as Radioactive tracer at 1 uM", "type": "cell-based", "units": {"inhibition": "%"}}
{"smiles": "CCCCCOc1cc(/C=C/C(=O)N[C@@H](Cc2ccccc2)C(=O)OC)ccc1OC", "inhibition": 51}
{"species": "Mus musculus", "experiment": "Inhibition of LPS-induced nuclear factor-kappa B (NFkB) activation and TNF production in mouse", "type": "functional, organism-based", "procedure,_shortened": "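Female Balb/c mice, 6–8 weeks old, n=8 per group, received LPS (E. coli 0111:B4) at 50 ug/kg i.p. in sterile saline. Blood was taken 90 min later and serum TNF-α measured by ELISA. Compound was dosed i.v. or orally, as solutions in various vehicles, before or at the time of LPS injection.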", "units": {"IC50": "nM"}}
{"smiles": "COC(=O)[C@H](Cc1ccccc1)NC(=O)c1c(C)n(CCN2CCOCC2)c2c(OC)cccc12", "IC50": 12000}
{"smiles": "Cc1c(C(=O)c2cccc3ccccc23)c2cccc3c2n1[C@H](CN1CCOCC1)CO3", "note": "[WIN-552122]", "IC50": 8000}
{"molecular_target": "Cannabinoid receptor (Homo sapiens) (UniProt P34972+P21554)", "sequence (P21554 whole entry, looked up)": "as the sequence (P21554 whole entry) above", "sequence (P34972 whole entry, looked up)": "as the sequence (P34972 whole entry) above", "experiment": "Ratio of binding affinity of the CB1 receptor to that of CB2 receptor; NT means not tested", "type": "protein assay", "procedure,_shortened": "as §1"}
{"smiles": "CCCCCOc1cc(/C=C/C(=O)N[C@@H](Cc2ccccc2)C(=O)OC)ccc1OC", "Ratio": 0.59}
